Test results as given in ChEMBL document CHEMBL1949577, “Design, synthesis and biological evaluation of novel (E)-α-benzylsulfonyl chalcone derivatives as potential BRAF inhibitors” (Eur J Med Chem, 2012).

test system: not listed separately; assay: Inhibition of mouse full length GST-tagged B-Raf V600E mutant-mediated human MEK1 phosphorylation after 1 hr preincubation; conditions: not given

IC50 [µM]	SMILES
0.06	CNC(=O)c1cc(Oc2ccc(NC(=O)Nc3ccc(Cl)c(C(F)(F)F)c3)cc2)ccn1 [SORAFENIB]
> 25	O=C1c2ccccc2SC(c2cc(Br)ccc2O)N1c1ccc(C(F)(F)F)cc1 (centres undefined)
8.61	Cc1ccc(N(Cc2cc(Cl)cc(Cl)c2O)CN(N=O)c2ccccc2)cc1
10.6	O=c1cc(-c2ccc3c(c2)OCCO3)oc2cc(CCCN3CCCC3)cc(O)c12
> 25	Cc1ccc(N2C(=O)c3ccccc3SC2c2cc(Br)ccc2O)cc1 (centres undefined)

test system: not listed separately; assay: Growth inhibition of human WM266.4 cells expressing B-Raf V600E mutant after 24 hrs by MTT assay; assay type: functional; conditions: WM 266-4, 24 h
Procedure, shortened: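 MTT growth assay. Cells were plated, then returned to the incubator for 24 h to reattach before treatment. Compounds were made up at 20 mM in DMSO (stock), diluted in culture medium to […], and tested over 10 threefold serial dilutions. GI50 was reported from three separate experiments, or from two for some entries.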

SMILES	GI50 [µM]
CNC(=O)c1cc(Oc2ccc(NC(=O)Nc3ccc(Cl)c(C(F)(F)F)c3)cc2)ccn1 [SORAFENIB]	8.3

target: Serine/threonine-protein kinase B-raf (Homo sapiens, UniProt P15056, V600E); assay: Inhibition of B-Raf V600E mutant-mediated ERK phosphorylation in human WM266.4 cells by ELISA; assay type: cell-based; conditions: not given
Sequence (P15056 2-766 V600E limits assumed): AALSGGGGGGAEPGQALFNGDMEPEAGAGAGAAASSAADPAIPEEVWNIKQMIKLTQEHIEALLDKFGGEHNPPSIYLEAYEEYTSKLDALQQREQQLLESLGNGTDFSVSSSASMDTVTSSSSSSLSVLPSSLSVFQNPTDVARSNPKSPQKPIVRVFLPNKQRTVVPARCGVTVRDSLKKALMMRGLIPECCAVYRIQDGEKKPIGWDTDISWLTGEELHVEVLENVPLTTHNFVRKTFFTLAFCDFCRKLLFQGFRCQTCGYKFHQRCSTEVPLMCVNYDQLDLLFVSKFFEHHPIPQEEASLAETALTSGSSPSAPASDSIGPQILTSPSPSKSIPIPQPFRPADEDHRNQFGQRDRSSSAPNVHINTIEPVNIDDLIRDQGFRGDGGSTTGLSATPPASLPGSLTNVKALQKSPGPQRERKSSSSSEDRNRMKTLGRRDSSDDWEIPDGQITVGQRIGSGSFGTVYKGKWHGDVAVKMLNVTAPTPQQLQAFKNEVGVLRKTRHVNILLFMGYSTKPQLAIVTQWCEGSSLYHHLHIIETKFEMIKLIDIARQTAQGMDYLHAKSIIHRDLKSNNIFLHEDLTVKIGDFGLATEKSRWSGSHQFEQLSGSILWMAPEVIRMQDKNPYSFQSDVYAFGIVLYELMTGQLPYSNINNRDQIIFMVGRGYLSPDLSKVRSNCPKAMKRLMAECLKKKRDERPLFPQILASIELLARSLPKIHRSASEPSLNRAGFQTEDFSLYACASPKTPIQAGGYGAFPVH
Procedure, shortened: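 Phospho-ERK1/2 levels in WM266.4 melanoma cells were measured with an ELISA kit, run as the manufacturer instructs.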

IC50 [nM]	SMILES
1230	O=C(/C(=C\c1ccc([N+](=O)[O-])cc1)S(=O)(=O)Cc1ccccc1)c1ccc(Cl)cc1
1780	O=C(/C(=C\c1ccc(F)cc1)S(=O)(=O)Cc1ccccc1)c1ccc(Cl)cc1
1370	O=C(/C(=C\c1ccc([N+](=O)[O-])cc1)S(=O)(=O)Cc1ccccc1)c1ccccc1
